Test results published in ChEMBL document CHEMBL1765045, “Fine-tuning the selectivity of aldosterone synthase inhibitors: structure-activity and structure-selectivity insights from studies of heteroaryl substituted 1,2,5,6-tetrahydropyrrolo[3,2,1-ij]quinolin-4-one derivatives” (J Med Chem, 2011).

What was measured:
[1] = target: T1, CYP2D6 (Homo sapiens, UniProt P10635); assay: Inhibition of human CYP2D6 expressed in baculovirus-infected insect microsomes at 10 uM; assay type: ADME, Microsome
How it was run: (§1)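 Recombinant human CYP1A2, 2B6, 2C9, 2C19, 2D6 or 3A4 in baculovirus-infected insect microsomes (Supersomes), run per manufacturer's protocol. Inhibitor at 1 and 10 μM; percent inhibition is the mean of two experiments.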

[2] = target: CYP3A4 (Homo sapiens, UniProt P08684); assay: Inhibition of human CYP3A4 expressed in baculovirus-infected insect microsomes at 10 uM; assay type: ADME, Microsome; how it was run: as §1
[3] = target: T2, CYP1A2 (Homo sapiens, UniProt P05177); assay: Inhibition of human CYP1A2 expressed in baculovirus-infected insect microsomes at 1 uM; assay type: ADME, Microsome; how it was run: as §1
T2 sequence (P05177 whole entry): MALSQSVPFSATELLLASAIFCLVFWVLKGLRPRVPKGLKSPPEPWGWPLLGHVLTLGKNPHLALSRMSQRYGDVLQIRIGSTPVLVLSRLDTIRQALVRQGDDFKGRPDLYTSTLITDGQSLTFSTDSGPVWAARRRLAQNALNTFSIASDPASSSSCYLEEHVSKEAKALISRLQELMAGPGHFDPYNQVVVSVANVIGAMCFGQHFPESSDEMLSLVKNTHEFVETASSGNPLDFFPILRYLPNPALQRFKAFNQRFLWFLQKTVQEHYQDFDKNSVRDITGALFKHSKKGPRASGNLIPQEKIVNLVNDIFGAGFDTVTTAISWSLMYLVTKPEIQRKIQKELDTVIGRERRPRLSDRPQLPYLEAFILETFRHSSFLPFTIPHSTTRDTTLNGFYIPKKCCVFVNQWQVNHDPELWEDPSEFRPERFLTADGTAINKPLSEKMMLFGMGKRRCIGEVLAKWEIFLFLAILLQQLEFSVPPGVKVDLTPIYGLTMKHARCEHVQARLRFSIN

[4] = target: T1, CYP2D6; assay: Inhibition of human CYP2D6 expressed in baculovirus-infected insect microsomes at 1 uM; assay type: ADME, Microsome; how it was run: as §1
[5] = target: T3, Cytochrome P450 11B1, mitochondrial (Homo sapiens, UniProt P15538); assay: Inhibition of human CYP11B1 expressed in hamster V79 MZh cells assessed as conversion of [4-14C]-11-deoxycorticosterone substrate by HPTLC assay; assay type: cell-based
T3 sequence (P15538 whole entry): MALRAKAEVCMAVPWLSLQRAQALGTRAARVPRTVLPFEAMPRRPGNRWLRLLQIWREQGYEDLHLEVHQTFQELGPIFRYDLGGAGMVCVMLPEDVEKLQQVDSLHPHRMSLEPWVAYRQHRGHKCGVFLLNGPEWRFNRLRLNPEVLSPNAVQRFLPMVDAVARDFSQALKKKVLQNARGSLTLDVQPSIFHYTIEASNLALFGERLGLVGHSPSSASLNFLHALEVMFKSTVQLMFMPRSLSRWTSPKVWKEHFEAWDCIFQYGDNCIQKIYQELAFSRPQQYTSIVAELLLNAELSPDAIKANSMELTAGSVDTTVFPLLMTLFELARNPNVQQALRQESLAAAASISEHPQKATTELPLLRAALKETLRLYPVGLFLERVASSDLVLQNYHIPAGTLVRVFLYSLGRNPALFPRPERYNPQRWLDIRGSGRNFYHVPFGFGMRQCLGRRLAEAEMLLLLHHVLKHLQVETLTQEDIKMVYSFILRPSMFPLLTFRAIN
How it was run: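 V79 MZh hamster fibroblasts stably expressing human CYP11B1 or CYP11B2 incubated with [4-14C]-11-deoxycorticosterone, 100 nM, plus inhibitor at ≥3 concentrations. Reaction stopped with ethyl acetate, steroids extracted into the organic phase, and substrate conversion quantified by HPTLC with phosphoimaging. IC50 is the mean of at least three experiments.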

[6] = organism: Homo sapiens; assay: Selectivity ratio of IC50 for human CYP11B1 to IC50 for human CYP11B2
How it was run: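 Ratio of IC50 values from V79 MZh cell assays for human CYP11B1 and CYP11B2, IC50 CYP11B1/IC50 CYP11B2. Both assays used [4-14C]-11-deoxycorticosterone, 100 nM, inhibitor at ≥3 concentrations and HPTLC/phosphoimager readout of conversion.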

[7] = target: T4, aromatase (CYP19) (Homo sapiens, UniProt P11511); assay: Inhibition of aromatase at 0.5 uM
T4 sequence (P11511 whole entry): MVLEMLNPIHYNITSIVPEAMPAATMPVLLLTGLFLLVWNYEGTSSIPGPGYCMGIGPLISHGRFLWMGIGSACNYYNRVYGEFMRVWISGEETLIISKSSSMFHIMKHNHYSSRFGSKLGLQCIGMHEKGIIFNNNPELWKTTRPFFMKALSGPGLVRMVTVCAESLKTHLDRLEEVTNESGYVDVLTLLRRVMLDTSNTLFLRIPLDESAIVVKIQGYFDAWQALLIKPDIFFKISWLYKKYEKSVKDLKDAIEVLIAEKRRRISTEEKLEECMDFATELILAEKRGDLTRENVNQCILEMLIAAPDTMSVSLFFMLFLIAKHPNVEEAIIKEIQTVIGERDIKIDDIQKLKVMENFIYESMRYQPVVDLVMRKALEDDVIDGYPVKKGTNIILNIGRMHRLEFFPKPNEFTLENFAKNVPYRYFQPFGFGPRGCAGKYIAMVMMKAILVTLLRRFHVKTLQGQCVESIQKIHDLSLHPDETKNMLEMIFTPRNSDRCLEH
How it was run: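 Human placental microsomes as CYP19 source, [1β-3H]androstenedione substrate at 500 nM, inhibitor at 500 nM. Modified Thompson–Siiteri method, with fadrozole as reference.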

[8] = target: T2, CYP1A2; assay: Inhibition of CYP1A2 at 1 uM; assay type: ADME; how it was run: as §1

T1 sequence (P10635 whole entry): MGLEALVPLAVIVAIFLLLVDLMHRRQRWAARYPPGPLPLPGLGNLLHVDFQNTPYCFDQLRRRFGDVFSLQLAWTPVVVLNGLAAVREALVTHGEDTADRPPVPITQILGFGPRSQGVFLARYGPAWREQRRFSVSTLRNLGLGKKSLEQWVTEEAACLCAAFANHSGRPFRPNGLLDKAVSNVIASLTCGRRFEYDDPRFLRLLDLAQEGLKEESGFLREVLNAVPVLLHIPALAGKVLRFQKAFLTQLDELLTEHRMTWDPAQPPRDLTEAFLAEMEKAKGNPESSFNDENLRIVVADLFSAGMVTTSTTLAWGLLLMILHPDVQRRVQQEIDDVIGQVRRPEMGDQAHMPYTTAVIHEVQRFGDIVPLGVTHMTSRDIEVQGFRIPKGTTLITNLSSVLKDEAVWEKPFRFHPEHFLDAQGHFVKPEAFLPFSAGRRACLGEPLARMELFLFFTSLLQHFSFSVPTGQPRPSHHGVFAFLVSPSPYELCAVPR
Sequence of CYP3A4 (P08684 whole entry): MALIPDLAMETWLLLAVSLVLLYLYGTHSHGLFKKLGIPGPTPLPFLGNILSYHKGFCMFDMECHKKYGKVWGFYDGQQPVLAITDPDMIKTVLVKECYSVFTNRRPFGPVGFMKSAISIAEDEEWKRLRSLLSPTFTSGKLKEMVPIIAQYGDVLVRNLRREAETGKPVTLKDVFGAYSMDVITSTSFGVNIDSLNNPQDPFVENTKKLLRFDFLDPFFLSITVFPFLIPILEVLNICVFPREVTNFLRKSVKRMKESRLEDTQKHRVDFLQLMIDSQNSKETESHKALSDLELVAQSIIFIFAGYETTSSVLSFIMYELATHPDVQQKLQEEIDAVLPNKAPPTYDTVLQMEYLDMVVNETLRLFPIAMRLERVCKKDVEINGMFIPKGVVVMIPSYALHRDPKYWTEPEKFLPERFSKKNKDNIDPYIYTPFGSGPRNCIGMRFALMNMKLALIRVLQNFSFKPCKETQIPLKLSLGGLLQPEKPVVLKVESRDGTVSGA

Row | inhibition at 10 µM [1] [%] | inhibition at 10 µM [2] [%] | inhibition at 1 µM [3] [%] | inhibition at 1 µM [4] [%] | IC50 [5] [µM] | Ratio IC50 [6] | inhibition at 0.5 µM [7] [%] | inhibition at 1 µM [8] [%] | SMILES
1 | 9 | 43 | 9 | < 5 | 0.49 |  |  |  | O=C1CCc2cc(-c3cncc(-c4cccc(F)c4)c3)cc3c2N1CC3
2 | < 5 | < 5 | 8 | < 5 | 0.715 | 650 |  |  | O=C1CCc2cc(-c3cccnc3)cc3c2N1CC3
3 |  | 21 | 41 |  | 2.3 |  | 69 | 41 | O=C1CCc2cc(-c3cccnc3)cc3c2N1CCC3
4 | 13 | 19 | 37 | 9 | 0.247 |  |  |  | COc1cncc(-c2cc3c4c(c2)CCN4C(=O)CC3)c1
